These results are taken from ChEMBL document CHEMBL3826882, “Discovery of 1-((2R,4aR,6R,7R,7aR)-2-Isopropoxy-2-oxidodihydro-4H,6H-spiro[furo[3,2-d][1,3,2]dioxaphosphinine-7,2'-oxetan]-6-yl)pyrimidine-2,4(1H,3H)-dione (JNJ-54257099), a 3'-5'-Cyclic Phosphate Ester Prodrug of 2'-Deoxy-2'-Spirooxetane Uridine Triphosphate Useful for HCV Inhibition” (J Med Chem, 2016).

One data set addresses Cytochrome P450 3A4 (Homo sapiens, UniProt P08684). Briefly: Drug metabolism in baculovirus infected insect cell microsomes expressing human CYP3A4 assessed as CYP3A4-mediated intrinsic clearance per pmol CYP3A4 at 22.7 uM. The format is ADME. Particulars: recombinant enzyme; call rule not given here. In short, it runs like this:
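Incubation at 22.7 µM with human CYP3A4 supersomes. Intrinsic clearance (µL/min.pmol P450) and half-life (min) were determined.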

Data set [1] in a line: Prodrug conversion in dog cryopreserved hepatocytes assessed as 2'-deoxy-2'-spirooxetane uridine triphosphate level per million cells at 10 uM after 2 hrs by LC-MS/MS analysis. The class given is ADME, cell-based, Canis lupus familiaris, Hepatocyte. In short, it runs like this: (§1)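 Plated cryopreserved hepatocytes (study B) incubated with 10 µM unlabeled prodrug for 2, 8 or 24 h. Triphosphate measured in cell lysates and expressed as pmol/million hepatocytes. Quantification limit 2 ng/10^6 cells.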

In data set [2] the test system is Hepatocyte. Briefly: Prodrug conversion in human cryopreserved hepatocytes assessed as 2'-deoxy-2'-spirooxetane uridine triphosphate level per million cells at 10 uM after 2 hrs by LC-MS/MS analysis. The format is ADME, cell-based. In short, it runs like this: as §1
For data set [3], the system named is Hepatocyte. Briefly: Prodrug conversion in human hepatocytes assessed as 2'-deoxy-2'-spirooxetane uridine triphosphate formation in presence of CYP3A4 inhibitor ritonavir by LC-MS/MS analysis. The format is ADME, cell-based.
The subject of data set [4] is Hepatocyte. Briefly: Drug metabolism in human hepatocytes assessed as ((4R,5R,7R,8R)-5-(2,4-dioxo-3,4-dihydropyrimidin-1(2H)-yl)-8-hydroxy-1,6-dioxaspiro[3.4]octan-7-yl)methyl dihydrogen phosphate formation in presence of CYP3A4 inhibitor ketoconazole by LC-MS/MS analysis. The format is ADME, cell-based.
For data set [5], the system named is Hepatocyte. Briefly: Drug metabolism in human hepatocytes assessed as ((4R,5R,7R,8R)-5-(2,4-dioxo-3,4-dihydropyrimidin-1(2H)-yl)-8-hydroxy-1,6-dioxaspiro[3.4]octan-7-yl)methyl dihydrogen phosphate formation in presence of pan-CYP inhibitor 1-ABT by LC-MS/MS analysis. The class given is ADME, cell-based.
For data set [6], the system named is Hepatocyte. Briefly: Drug level in human hepatocytes in presence of CYP3A4 inhibitor ritonavir by LC-MS/MS analysis. The format is ADME, cell-based.
The subject of data set [7] is Hepatocyte. Briefly: Drug metabolism in human hepatocytes assessed as ((4R,5R,7R,8R)-5-(2,4-dioxo-3,4-dihydropyrimidin-1(2H)-yl)-8-hydroxy-1,6-dioxaspiro[3.4]octan-7-yl)methyl dihydrogen phosphate formation in presence of CYP2C8 and CYP2C9 inhibitor montelukast by LC-MS/MS analysis. The format is ADME, cell-based.
For data set [8], the system named is Hepatocyte. Briefly: Drug metabolism in human hepatocytes assessed as ((4R,5R,7R,8R)-5-(2,4-dioxo-3,4-dihydropyrimidin-1(2H)-yl)-8-hydroxy-1,6-dioxaspiro[3.4]octan-7-yl)methyl dihydrogen phosphate formation in presence of PDE4 inhibitor rolipram by LC-MS/MS analysis. The format is ADME, cell-based.
Data set [9] in a line: Half life in mouse plasma at 50 mg/kg, po. The format is ADME, organism-based. In short, it runs like this: (§2)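 Single oral dose of 50 mg/kg in 20% HP-β-cyclodextrin. Prodrug and triphosphate measured in plasma and liver over time (tlast 6–30 h). Half-life, Cmax, tmax and AUC0-last derived; liver/plasma ratio taken from AUC0-last. Prodrug data pooled from two independent studies.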

Data set [10] can be described thus: AUC (0 to infinity) in mouse plasma at 50 mg/kg, po. Set-up: dose 50 mg/kg, route oral, time infinity. The class given is ADME, organism-based. In short, it runs like this: (§3)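 Oral dose 50 mg/kg, formulated in 20% HP-β-cyclodextrin. Prodrug and triphosphate were measured in plasma and liver (ng/mL or ng/g). Parameters derived were Cmax, tmax, AUC0-last, AUC0-inf and t1/2. Some prodrug data come from two independent studies.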

Data set [11] in a line: Cmax in mouse liver at 50 mg/kg, po. Set-up: dose 50 mg/kg, route oral. The format is ADME, organism-based.
The nature of data set [12]: AUC (0 to last) in rat plasma at 50 mg/kg, po. The class given is ADME, organism-based. Set-up: dose 50 mg/kg, route oral, time 0 - last. In short, it runs like this:
as §3

A short description of data set [13]: AUC (0 to infinity) in rat plasma at 50 mg/kg, po. The format is ADME, organism-based. Set-up: dose 50 mg/kg, time infinity, route oral. In short, it runs like this:
as §3

Data set [14] concerns Liver. Briefly: Tmax in rat liver assessed as 2'-deoxy-2'-spirooxetane uridine triphosphate at 50 mg/kg, po. The class given is ADME, organism-based. The conditions noted are these: in vivo. In short, it runs like this:
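Single oral dose of 50 mg/kg formulated in 20% HP-β-cyclodextrin. Prodrug and its triphosphate were measured in plasma and liver (ng/mL or ng/g) over time, and Cmax, tmax, AUC, tlast and t1/2 were derived. For some analytes, data from two independent studies are reported.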

Data set [15] in a line: Ratio of AUC (0 to last) in dog liver to AUC (0 to last) in dog plasma. The format is ADME, Canis lupus familiaris. The gist of the method:
as §2

Data set [16] can be described thus: Cmax in dog liver at 50 mg/kg, po. The class given is ADME, organism-based, Canis lupus familiaris. Set-up: dose 50 mg/kg, route oral.
Data set [17] relates to Liver. Briefly: AUC (0 to last) in dog liver at 50 mg/kg, po. The class given is ADME, organism-based, Canis lupus familiaris. The conditions noted are these: in vivo. In short, it runs like this:
as §3

For data set [18], the system named is Liver. Briefly: AUC (0 to last) in dog liver assessed as 2'-deoxy-2'-spirooxetane uridine triphosphate at 50 mg/kg, po. The class given is ADME, organism-based, Canis lupus familiaris. The conditions noted are these: in vivo. The gist of the method:
as §3

The next data set deals with Hepatitis C virus. Briefly: Antiviral activity against HCV genotype 1a infected in homozygous cDNA-uPA chimeric SCID mouse bearing humanized hepatocytes assessed as change in HCV RNA level in serum at 100 mg/kg, po qd administered through gavage for 7 days by RT-PCR method. The class given is functional, Hepacivirus hominis, subtype 1a, Hepatocyte. In short, it runs like this:
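Male chimeric SCID cDNA-uPA+/+ mice with human hepatocyte liver (≥70% replacement by blood human albumin) and serum HCV RNA >1.0×10^6 copies/mL the week before dosing. Oral gavage for 7 days in 20% HP-β-CD, 50-200 mg/kg QD or BID. Serum sampled pre-dose on days 1, 2, 3, 5 and 7. Real-time PCR; mean change in log10 copies/mL, day 7 vs day 1 pre-dose.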

The test system of data set [19] is Hepatocyte. Briefly: Prodrug conversion in mouse primary hepatocytes assessed as 2'-deoxy-2'-spirooxetane uridine triphosphate level per million cells at 2 uM after 24 hrs using radiolabelled compound by LC-MS/MS analysis. The format is ADME, cell-based. The gist of the method: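 Study A: fresh primary hepatocyte cultures from mouse, rat, dog and human incubated with tritiated prodrug at 2 or 62.5 µM for 4 or 24 h. Triphosphate in cell lysates reported as pmol/million hepatocytes. Duplicate or single measurements.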

The subject of data set [20] is Hepatocyte. Briefly: Drug metabolism in mouse primary hepatocyte supernatant assessed as 1-[(4aR,6R,7R,7aR)-2-hydroxy-2-oxidodihydro-4H-spiro[furo[3,2-d][1,3,2]dioxaphosphinine-7,2'-oxetan]-6-yl]pyrimidine-2,4(1H,3H)-dione formation at 2 to 62.5 uM after 4 to 24 hrs using radiolabelled compound by HPLC analysis. The class given is ADME, cell-based. Particulars: hepatocytes. The gist of the method:
(§4)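 Fresh primary hepatocyte cultures incubated with tritiated prodrug (5'-[3H]) at 2 and 62.5 µM for 4 and 24 h. Supernatants taken after protein precipitation and profiled by HPLC with radioactivity detection. Cell lysates profiled for metabolites by radio-LC. Cyclic monophosphate also measured by LC/MS/MS.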

Data set [21] has as its system Hepatocyte. Briefly: Drug metabolism in rat primary hepatocyte supernatant assessed as 1-((4R,5R,7R,8R)-8-hydroxy-7-(hydroxymethyl)-1,6-dioxaspiro[3.4]octan-5-yl)pyrimidine-2,4(1H,3H)-dione formation at 2 to 62.5 uM after 4 to 24 hrs using radiolabeled compound by HPLC analysis. The class given is ADME, cell-based. Particulars: hepatocytes. In short, it runs like this:
as §4

Data set [22] in a line: Drug metabolism in dog primary hepatocyte supernatant assessed as 1-((4R,5R,7R,8R)-8-hydroxy-7-(hydroxymethyl)-1,6-dioxaspiro[3.4]octan-5-yl)pyrimidine-2,4(1H,3H)-dione formation at 2 to 62.5 uM after 4 to 24 hrs using radiolabeled compound by HPLC analysis. The format is ADME, cell-based, Canis lupus familiaris. Particulars: hepatocytes. In short, it runs like this:
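Study A: primary cultured hepatocytes (mouse, rat, dog, human) incubated with 2 or 62.5 µM 5'-[3H]-labelled prodrug for 4 and 24 h. Cell lysates were analysed for triphosphate. Supernatants were protein-precipitated and profiled by HPLC with radioactivity detection. Cyclic monophosphate was also assessed by LC/MS/MS.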

Molecules are shown by their SMILES.

Cytochrome P450 3A4, sequence (P08684 whole entry): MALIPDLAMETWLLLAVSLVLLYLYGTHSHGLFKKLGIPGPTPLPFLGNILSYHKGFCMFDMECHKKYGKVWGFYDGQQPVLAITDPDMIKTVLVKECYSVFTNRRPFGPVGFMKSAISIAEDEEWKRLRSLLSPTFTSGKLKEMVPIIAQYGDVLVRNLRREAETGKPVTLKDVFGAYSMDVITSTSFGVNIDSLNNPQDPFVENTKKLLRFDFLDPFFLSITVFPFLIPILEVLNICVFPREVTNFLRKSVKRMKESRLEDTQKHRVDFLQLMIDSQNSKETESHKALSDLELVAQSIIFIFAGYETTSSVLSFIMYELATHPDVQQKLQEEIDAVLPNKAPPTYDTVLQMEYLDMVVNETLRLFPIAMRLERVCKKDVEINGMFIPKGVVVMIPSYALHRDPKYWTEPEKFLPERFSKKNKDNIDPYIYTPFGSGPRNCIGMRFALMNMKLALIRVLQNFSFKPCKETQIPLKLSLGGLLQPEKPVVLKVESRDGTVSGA

`CC(C)O[P@@]1(=O)OC[C@H]2O[C@@H](n3ccc(=O)[nH]c3=O)[C@@]3(CCO3)[C@@H]2O1`: the CL on Cytochrome P450 3A4 was determined as 0.058 µL/min. The Drug metabolism in data set [1] was under 2 ng; in the data set with Hepatocyte [2], 0.087 pmol; with Hepatocyte [3], “metabolite_notdetected”; in the data set on Hepatocyte [4], “metabolite_notdetected”; in the data set on Hepatocyte [5], “metabolite_notdetected”; in the data set with Hepatocyte [7] it was “metabolite_detected”. Further, the Drug metabolism entry with Hepatocyte [8] was “metabolite_detected”. For the same molecule, the Drug uptake result with Hepatocyte [6] is recorded as “Active”. Also, the half-life in [9] is 4.4 h. Also, the AUC(0-inf) in data set [10] was 2620 ng·h/mL; in data set [13], 7440 ng·h/mL. Besides, the Cmax in data set [11] turned out to be 701 ng/g; in data set [16] it was 5030 ng/g. Moreover, in [12], the AUC(0-t) amounted to 7330 ng·h/mL. Further, in the data set on Liver [14], the Tmax turned out to be 4 h. Also, the Kp in [15] was 1.4. For the same molecule, the AUClast with Liver [17] was determined as 35596 ng·h/g; in the data set on Liver [18], 223803 ng·h/g. Besides, the Activity in the data set with Hepatitis C virus is -0.83.

Regarding `[3H]C1O[P@](=O)(OC(C)C)O[C@@H]2[C@@H]1O[C@@H](n1ccc(=O)[nH]c1=O)[C@@]21CCO1` (some centres undefined), the Drug metabolism is reported as 0.049 pmol with Hepatocyte [19], “metabolite_detected” in the data set with Hepatocyte [20], “metabolite_detected” in the data set with Hepatocyte [21] and “metabolite_detected” in data set [22].

The half-life is how long it takes for the measured level to halve. A high value points to slow decline. For orientation: AUC(0-inf) means the area under the concentration-time curve extrapolated to infinity. Read a high AUC(0-inf) as more exposure. What is called Cmax is the maximum level reached in the sampled fluid or tissue. For orientation: AUC(0-t) means the area under the concentration-time curve up to a stated or last time point. A higher AUC(0-t) goes with more exposure. What is called Tmax is the time at which the peak concentration occurs. As a reminder, the Kp is tissue or fluid exposure divided by exposure in the circulation.
